Measurements from different studies.
Protocols differ between the studies behind these lines.
Read-out: enzyme activity
Mode: inhibitor
PARP10: Protein mono-ADP-ribosyltransferase PARP10 (PARP10, Homo sapiens, UniProt Q53GL7)
HDAC1: Histone deacetylase 1 (HDAC1, Homo sapiens, UniProt Q13547)
Seed linoleate 13S-lipoxygenase-1: Seed linoleate 13S-lipoxygenase-1 (Glycine max, UniProt P08170)

| SMILES | target | assay | IC50 [nM] |
| --- | --- | --- | --- |
| Cc1ccc(Cn2nnc3c4cc(C)ccc4c(=O)[nH]c32)cc1 | PARP10 | – | > 10000 |
| O=C(NO)c1ccc(Cn2cnc3c(Nc4ccc(Cl)cc4)ncnc32)cc1 | HDAC1 | fluorescence | 166 |
| CC(C)COc1ccc(N(Cc2nc(-c3ccccc3)cs2)C(=O)CCCCCC(=O)NO)cc1 | HDAC1 | – | 2.6 |
| Cc1ccc(Cn2cc(-c3ccccc3C(N)=O)nn2)cc1 | PARP10 | – | > 10000 |
| COc1ccc(N(Cc2csc(-c3ccc(Cl)cc3)n2)C(=O)CCCCCC(=O)NO)cc1 | HDAC1 | – | 1 |
| O=C(NO)c1ccc(Cn2cnc3c(Nc4cccc([N+](=O)[O-])c4)ncnc32)cc1 | HDAC1 | fluorescence | 148 |
| COc1ccc(N(Cc2csc(-c3ccc(C)cc3)n2)C(=O)CCCCCC(=O)NO)cc1 | HDAC1 | – | 0.8 |
| O=c1[nH]c2c(nnn2C2CCCCC2)c2ccccc12 | PARP10 | – | > 10000 |
| Cc1ccc(S(=O)(=O)[N](Nc2ccc([N+](=O)[O-])cc2[N+](=O)[O-])[Sn]([Cl])[Cl])cc1 | Polyunsaturated fatty acid 5-lipoxygenase (ALOX5, Homo sapiens, UniProt P09917) | – | 1520 |
| COc1ccc(Nc2ncnc3c2ncn3Cc2ccc(C(=O)NO)cc2)cc1 | Histone deacetylase 8 (HDAC8, Homo sapiens, UniProt Q9BY41) | – | 112 |
| O=C1CC[C@H](N2Cc3cc(N4CCN(CC5CCN(c6ccc([C@@H]7c8ccc(O)cc8CC[C@@H]7c7ccccc7)cc6)CC5)CC4)ccc3C2=O)C(=O)N1 | ATP-dependent translocase ABCB1 (ABCB1, Homo sapiens, UniProt P08183) | – | 900 |
| COc1ccc(N(Cc2csc(-c3ccccc3)n2)C(=O)CCCCCC(=O)NO)cc1 | HDAC1 | – | 1.1 |
| O=C(NO)c1ccc(Cn2cnc3c(Nc4ccc(F)c(Cl)c4)ncnc32)cc1 | HDAC1 | fluorescence | 341 |
| CCCCn1c(=O)c2cc(F)ccc2c2nnn(Cc3ccc(C)cc3)c21 | PARP10 | – | > 10000 |
| COc1ccc(N(Cc2nc(-c3ccc(C)cc3)cs2)C(=O)CCCCCC(=O)NO)cc1 | HDAC1 | – | 2.6 |
| CCCCCn1nnc2c3ccccc3c(=O)[nH]c21 | PARP10 | – | 182 |
| O=C(O[C@@H]1COC(=O)c2cc(O)c(O)c(O)c2-c2c(cc(O)c(O)c2O)C(=O)O[C@H]1[C@@H]1OC(=O)c2cc(O)c(O)c(O)c2-c2c(O)c(O)c(O)c3c2C(=O)O[C@H]1[C@@H]3O)c1cc(O)c(O)c(O)c1 | Seed linoleate 13S-lipoxygenase-1 | – | 36200 |
| O=c1[nH]c2c(nnn2Cc2ccccc2)c2ccc(F)cc12 | PARP10 | – | 933 |
| Clc1ccc(Nc2ccncc2)cc1Cl | Uracil-DNA glycosylase (UNG, Homo sapiens, UniProt P13051) | – | > 99000 |
| COc1ccc(N(Cc2csc(-c3ccccc3Br)n2)C(=O)CCCCCC(=O)NO)cc1 | HDAC1 | – | 1.3 |
| Nc1nc2c(ncn2[C@H]2CC[C@@H](COP(=O)(O)OP(=O)(O)OP(=O)(O)O)O2)c(=O)[nH]1 | TERT (Tribolium castaneum, UniProt Q0QHL8) | fluorescence | 550 |
| O=c1[nH]c2c(nnn2Cc2ccccc2C(F)(F)F)c2ccccc12 | PARP10 | – | > 10000 |
| COc1ccc(N(Cc2nc(-c3ccc(F)cc3)cs2)C(=O)CCCCCC(=O)NO)cc1 | HDAC1 | – | 0.9 |
| C=C(C)[C@@H]1CC[C@]2(C)CC[C@]3(C)[C@H](CC[C@@H]4[C@@]5(C)CC[C@H](O)C(C)(C)[C@@H]5CC[C@]43C)[C@@H]12 | Seed linoleate 13S-lipoxygenase-1 | – | 110000 |
| Cc1ccc(Cn2nnc3c4ccccc4c(=O)[nH]c32)cc1 | PARP10 | – | 204 |
| O=C(CCCCCC(=O)N(Cc1nc(-c2ccccc2)cs1)c1ccc(OCc2ccc(F)cc2)cc1)NO | HDAC1 | – | 3.8 |
